Measured values reported in ChEMBL document CHEMBL2331489, “Novel cinnoline-based inhibitors of LRRK2 kinase activity” (Bioorg Med Chem Lett, 2013).
Active and inactive are the calls of the source. The rule behind the calls is not given here.

What was measured:
[1] = target: T1, Leucine-rich repeat serine/threonine-protein kinase 2 (Homo sapiens, UniProt Q5S007); assay: Inhibition of wild type GST-tagged LRRK2 (970 to 2527 amino acid residues) (unknown origin) assessed as inhibition of biotinylated-LRRKtide phosphorylation by HTRF assay in presence of ATP
[2] = target: T1, Leucine-rich repeat serine/threonine-protein kinase 2; assay: Inhibition of LRRK2 (unknown origin) at 10 uM relative to control
[3] = target: Platelet-derived growth factor receptor alpha (Homo sapiens, UniProt P16234); assay: Inhibition of PDGFRalpha (unknown origin) by TR-FRET assay in presence of ATP
Mus musculus = assay: Inhibition of P-gp in Mdr1(a/b) knock out and P-gp competent FVB mouse at 1 mg/kg, iv; format: functional, organism-based; parameters: dose 1 mg/kg
Procedure, shortened: (§1)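 FVB mice, both Mdr1a/b (-/-) and P-gp-competent wild-type, were given a single 1 mg/kg IV dose. Brain and plasma concentrations were measured 5 min after dosing. Brain uptake was expressed as the brain-to-plasma concentration ratio (Kp). In vivo P-gp efflux was assessed by comparing the knockout and wild-type strains.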

[4] = Ratio of drug level in brain to plasma in Mdr1(a/b) knock out and P-gp competent FVB mouse at 1 mg/kg, iv at 5 mins; format: ADME, organism-based; parameters: dose 1 mg/kg, route intravenous; conditions: read-out: BPR; procedure, shortened: as §1
[5] = target: ATP-dependent translocase ABCB1 (Homo sapiens, UniProt P08183); assay: Inhibition of MDR1 (unknown origin) transfected in MDCK cells; format: cell-based
Brain = assay: Drug uptake in Mdr1(a/b) knock out and P-gp competent FVB mouse brain at 1 mg/kg, iv at 5 mins; format: ADME, organism-based; parameters: dose 1 mg/kg, route intravenous; conditions: in vivo; procedure, shortened: as §1
[6] = target: T2, Leucine-rich repeat serine/threonine-protein kinase 2 (Homo sapiens, UniProt Q5S007, G2019S); assay: Inhibition of GST-tagged LRRK2 G2019S mutant (970 to 2527 amino acid residues) (unknown origin) assessed as inhibition of biotinylated-LRRKtide phosphorylation by HTRF assay in presence of ATP
[7] = target: Macrophage colony-stimulating factor 1 receptor (Homo sapiens, UniProt P07333); assay: Inhibition of CSF1R (unknown origin) by TR-FRET assay in presence of ATP
[8] = target: T2, Leucine-rich repeat serine/threonine-protein kinase 2; assay: Inhibition of LRRK2 G2019S mutant (unknown origin) transfected in HEK293 cells assessed as inhibition of S935 phosphorylation; format: cell-based

Platelet-derived growth factor receptor alpha, sequence (P16234 whole entry): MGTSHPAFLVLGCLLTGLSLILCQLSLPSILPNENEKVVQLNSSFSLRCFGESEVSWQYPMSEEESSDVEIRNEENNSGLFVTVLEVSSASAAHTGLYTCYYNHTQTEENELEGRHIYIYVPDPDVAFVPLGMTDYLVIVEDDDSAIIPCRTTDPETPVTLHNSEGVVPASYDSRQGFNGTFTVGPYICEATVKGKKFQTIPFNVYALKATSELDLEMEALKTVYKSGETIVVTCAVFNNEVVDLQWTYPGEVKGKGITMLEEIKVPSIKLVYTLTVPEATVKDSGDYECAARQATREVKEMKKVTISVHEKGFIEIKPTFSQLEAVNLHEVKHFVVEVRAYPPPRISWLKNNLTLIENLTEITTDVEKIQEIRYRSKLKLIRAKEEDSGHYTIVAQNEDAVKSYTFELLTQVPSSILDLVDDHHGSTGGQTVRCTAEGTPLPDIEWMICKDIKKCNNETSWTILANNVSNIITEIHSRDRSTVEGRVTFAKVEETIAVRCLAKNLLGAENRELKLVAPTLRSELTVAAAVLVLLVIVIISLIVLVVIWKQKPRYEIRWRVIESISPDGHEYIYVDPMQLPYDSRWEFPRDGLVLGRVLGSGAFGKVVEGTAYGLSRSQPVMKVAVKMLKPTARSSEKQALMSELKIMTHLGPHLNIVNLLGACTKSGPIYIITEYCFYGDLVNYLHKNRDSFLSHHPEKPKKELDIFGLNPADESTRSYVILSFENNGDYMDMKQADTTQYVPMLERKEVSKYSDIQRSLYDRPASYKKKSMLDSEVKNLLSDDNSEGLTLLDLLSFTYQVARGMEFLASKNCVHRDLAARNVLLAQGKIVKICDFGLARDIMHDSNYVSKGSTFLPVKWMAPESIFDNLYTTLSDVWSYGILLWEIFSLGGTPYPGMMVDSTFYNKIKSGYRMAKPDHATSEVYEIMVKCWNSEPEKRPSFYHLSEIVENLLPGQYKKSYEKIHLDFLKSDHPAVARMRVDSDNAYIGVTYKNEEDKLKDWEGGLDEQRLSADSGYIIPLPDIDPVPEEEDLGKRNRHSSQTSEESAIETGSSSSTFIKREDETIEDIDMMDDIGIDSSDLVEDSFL
T2 sequence (Q5S007 whole entry G2019S, the tested form may be a part): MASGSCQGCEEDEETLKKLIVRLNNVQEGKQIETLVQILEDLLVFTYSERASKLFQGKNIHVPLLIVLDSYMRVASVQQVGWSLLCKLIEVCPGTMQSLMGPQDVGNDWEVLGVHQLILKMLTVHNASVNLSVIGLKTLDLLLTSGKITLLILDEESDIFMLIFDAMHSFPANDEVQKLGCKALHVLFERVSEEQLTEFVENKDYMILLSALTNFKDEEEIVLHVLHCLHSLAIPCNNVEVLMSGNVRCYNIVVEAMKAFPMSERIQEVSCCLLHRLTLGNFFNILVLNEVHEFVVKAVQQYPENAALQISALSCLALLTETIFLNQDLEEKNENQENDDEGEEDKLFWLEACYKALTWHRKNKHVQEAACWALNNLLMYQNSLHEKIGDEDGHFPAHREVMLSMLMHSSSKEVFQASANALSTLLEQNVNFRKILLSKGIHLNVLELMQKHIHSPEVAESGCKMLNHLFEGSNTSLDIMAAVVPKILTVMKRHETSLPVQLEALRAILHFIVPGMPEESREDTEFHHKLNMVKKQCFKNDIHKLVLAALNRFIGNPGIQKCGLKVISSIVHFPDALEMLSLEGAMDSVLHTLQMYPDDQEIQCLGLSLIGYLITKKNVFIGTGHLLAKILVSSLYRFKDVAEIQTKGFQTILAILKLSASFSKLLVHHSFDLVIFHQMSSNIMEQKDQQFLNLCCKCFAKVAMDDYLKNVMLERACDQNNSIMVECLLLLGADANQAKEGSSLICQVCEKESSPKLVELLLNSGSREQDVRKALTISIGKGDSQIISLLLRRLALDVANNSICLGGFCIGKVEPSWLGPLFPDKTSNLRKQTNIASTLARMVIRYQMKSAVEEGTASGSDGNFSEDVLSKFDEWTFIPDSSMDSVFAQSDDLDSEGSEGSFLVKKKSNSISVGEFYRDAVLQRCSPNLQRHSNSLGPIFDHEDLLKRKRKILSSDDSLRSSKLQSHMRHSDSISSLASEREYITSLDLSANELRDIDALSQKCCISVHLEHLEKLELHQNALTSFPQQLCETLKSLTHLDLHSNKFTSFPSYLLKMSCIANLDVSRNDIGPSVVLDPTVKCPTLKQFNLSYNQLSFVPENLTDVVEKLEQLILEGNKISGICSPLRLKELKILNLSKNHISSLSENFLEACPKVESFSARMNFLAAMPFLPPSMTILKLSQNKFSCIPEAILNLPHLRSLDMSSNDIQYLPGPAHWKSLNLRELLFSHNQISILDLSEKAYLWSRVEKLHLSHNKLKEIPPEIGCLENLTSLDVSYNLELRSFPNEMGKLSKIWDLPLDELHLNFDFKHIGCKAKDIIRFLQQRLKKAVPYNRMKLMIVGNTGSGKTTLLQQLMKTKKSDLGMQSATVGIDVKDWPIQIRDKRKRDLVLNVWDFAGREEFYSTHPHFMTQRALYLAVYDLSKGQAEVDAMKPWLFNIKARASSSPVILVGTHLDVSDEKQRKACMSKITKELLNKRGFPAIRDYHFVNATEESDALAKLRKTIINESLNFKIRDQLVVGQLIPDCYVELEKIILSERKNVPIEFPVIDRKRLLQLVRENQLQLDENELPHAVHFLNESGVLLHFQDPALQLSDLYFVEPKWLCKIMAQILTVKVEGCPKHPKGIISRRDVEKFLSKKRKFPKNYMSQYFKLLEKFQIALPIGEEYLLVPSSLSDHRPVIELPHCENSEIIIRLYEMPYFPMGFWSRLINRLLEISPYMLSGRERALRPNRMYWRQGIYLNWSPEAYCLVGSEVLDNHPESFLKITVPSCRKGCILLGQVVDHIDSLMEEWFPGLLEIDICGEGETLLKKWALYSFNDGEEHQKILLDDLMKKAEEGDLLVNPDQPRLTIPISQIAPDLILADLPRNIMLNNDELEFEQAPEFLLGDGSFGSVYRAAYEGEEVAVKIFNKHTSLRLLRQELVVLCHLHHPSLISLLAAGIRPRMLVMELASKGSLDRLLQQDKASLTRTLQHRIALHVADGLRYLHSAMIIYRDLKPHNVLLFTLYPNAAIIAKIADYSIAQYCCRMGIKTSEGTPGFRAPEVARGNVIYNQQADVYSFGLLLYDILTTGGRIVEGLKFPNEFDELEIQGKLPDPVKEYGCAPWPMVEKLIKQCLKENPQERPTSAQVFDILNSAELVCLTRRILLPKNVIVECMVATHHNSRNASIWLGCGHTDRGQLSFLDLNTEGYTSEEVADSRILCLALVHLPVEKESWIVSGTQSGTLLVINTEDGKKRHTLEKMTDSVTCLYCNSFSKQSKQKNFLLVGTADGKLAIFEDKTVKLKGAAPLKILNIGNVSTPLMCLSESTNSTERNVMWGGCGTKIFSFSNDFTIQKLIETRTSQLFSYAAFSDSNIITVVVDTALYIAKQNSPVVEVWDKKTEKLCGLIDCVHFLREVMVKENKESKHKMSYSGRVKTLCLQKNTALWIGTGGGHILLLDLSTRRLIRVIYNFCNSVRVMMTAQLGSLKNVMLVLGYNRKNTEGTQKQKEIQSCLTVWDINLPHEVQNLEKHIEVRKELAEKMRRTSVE
T1 sequence (Q5S007 whole entry, the tested form may be a part): as the sequence (Q5S007 whole entry G2019S, the tested form may be a part) above, with S2019G counted along it
Macrophage colony-stimulating factor 1 receptor, sequence (P07333 whole entry): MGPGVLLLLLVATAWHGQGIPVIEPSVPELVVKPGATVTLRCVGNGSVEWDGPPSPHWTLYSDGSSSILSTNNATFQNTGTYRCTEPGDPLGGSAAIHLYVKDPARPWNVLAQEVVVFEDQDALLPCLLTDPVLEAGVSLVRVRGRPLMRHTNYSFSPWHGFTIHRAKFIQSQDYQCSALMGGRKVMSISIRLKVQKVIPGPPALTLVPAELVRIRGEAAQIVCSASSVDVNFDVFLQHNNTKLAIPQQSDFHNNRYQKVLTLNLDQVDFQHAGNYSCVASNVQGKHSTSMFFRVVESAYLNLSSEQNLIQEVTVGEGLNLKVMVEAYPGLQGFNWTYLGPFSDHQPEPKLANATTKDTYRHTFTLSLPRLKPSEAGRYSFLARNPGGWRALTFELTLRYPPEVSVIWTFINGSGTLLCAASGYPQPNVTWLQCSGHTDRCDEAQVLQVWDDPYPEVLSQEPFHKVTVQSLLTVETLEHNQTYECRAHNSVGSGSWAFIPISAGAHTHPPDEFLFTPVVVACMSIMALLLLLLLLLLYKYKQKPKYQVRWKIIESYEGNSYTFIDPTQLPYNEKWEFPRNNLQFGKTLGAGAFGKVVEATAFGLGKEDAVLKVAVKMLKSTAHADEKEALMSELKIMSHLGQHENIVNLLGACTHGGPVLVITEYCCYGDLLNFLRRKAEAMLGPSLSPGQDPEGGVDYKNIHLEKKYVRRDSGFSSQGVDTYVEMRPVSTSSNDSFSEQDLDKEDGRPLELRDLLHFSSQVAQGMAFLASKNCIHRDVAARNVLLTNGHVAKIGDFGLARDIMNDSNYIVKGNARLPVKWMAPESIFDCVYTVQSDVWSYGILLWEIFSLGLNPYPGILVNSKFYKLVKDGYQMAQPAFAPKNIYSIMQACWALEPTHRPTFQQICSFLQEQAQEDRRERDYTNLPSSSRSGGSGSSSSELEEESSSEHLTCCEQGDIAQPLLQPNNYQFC

SMILES | IC50 [1] [nM] | inhibition [2] [%] | IC50 [3] [nM] | Kp at 5 min [4] | inhibition (INH) [5] | Drug uptake (Brain) | IC50 [6] [nM] | IC50 [7] [nM] | EC50 [8] [nM] | inhibition (Mus musculus)
CC(C)Nc1c(C(N)=O)cnc2cc(-c3ccc(S(C)(=O)=O)cc3)ccc12 | 35 | 96 |  |  |  |  |  |  |  | 
CC(C)Nc1c(C(N)=O)nnc2cc(N3CCOCC3)ccc12 | 9 | 99 | 22 | 11.4 | Active | Active | 12 | 54 |  | Active
C[C@@H](Nc1c(C(N)=O)nnc2cc(-c3ccc(S(C)(=O)=O)cc3)ccc12)C1CC1 | 1 | 97 | 22 |  |  |  | 7 | 17 | 70 | 
CC(C)Nc1c(C(N)=O)nnc2ccc(-c3ccncc3)cc12 |  | 95 |  |  |  |  | 66 |  |  | 

Now from value to molecule, other results behind:

IC50 [1] [nM] | inhibition [2] [%] | IC50 [3] [nM] | Kp at 5 min [4] | inhibition (INH) [5] | Drug uptake (Brain) | IC50 [6] [nM] | IC50 [7] [nM] | EC50 [8] [nM] | SMILES | inhibition (Mus musculus)
 | 97 | 127 | 0.76 | Active | Active | 19 | < 40 |  | CS(=O)(=O)c1ccc(-c2ccc3c(NC4CCC4)c(C(N)=O)nnc3c2)cc1 | Active
1 | 96 |  |  |  |  | 5 |  | 109 | CC(C)Nc1c(C(N)=O)nnc2ccc(-c3cn[nH]c3)cc12 | 
